Experimental data: article PMC7069794 (Hepatology (Baltimore, Md.), 2020)

Experiments:
[1] = test system: Paneth cells / intestinal crypts of WT mice; assay: acute zinc deprivation by dithizone in mice; type: in vivo; details: dithizone 75 mg/kg i.p., 6 h
Method in brief: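 Male WT mice received dithizone at 75 mg/kg i.p., and intestines were collected 6 h later. Small-intestinal crypts were isolated for imaging and bacterial killing, and ileal Defa5 and Lyz1 mRNA was measured relative to untreated mice, n=6. Data are mean±SD, compared by t-test, rank-sum or ANOVA as appropriate (P<0.05).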

[2] = test system: released crypt components (mainly AMPs) of isolated mouse crypts; type: cell-based, mice; details: 10 μmol/L carbamyl choline, then 2 μmol/L TPEN for 30 min; n=6
Method in brief: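 Crypts isolated from male WT mouse small intestine were treated with 10 μmol/L carbamyl choline to induce granule release. Released material was then exposed to 2 μmol/L TPEN for 30 min for zinc chelation, and its bactericidal activity was measured, n=6. Data are mean±SD.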

E. coli ML35 = E. coli ML35 killing of HD5 with or without zinc determined by flow cytometry; type: cell-based; details: n=6; for bactericidal activity: oxidized and reduced forms of HD5, without zinc
[3] = test system: Hepa1c1c7 mouse hepatoma cells; type: cell-based; details: LPS 100 ng/mL, 6 h; n=3
[4] = test system: pair-fed and alcohol-fed mice; assay: LPS injection 4 hours before finishing chronic feeding in mice; type: in vivo; details: LPS 4 mg/kg i.p., n=6
Method in brief: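 Male mice, 12 weeks old, were fed ethanol-containing Lieber-DeCarli liquid diet (alcohol-fed) or isocaloric control liquid diet (pair-fed) for 8 wk. A single LPS dose of 4 mg/kg was given i.p. 4 h before the end of feeding. Read-out was relative hepatic Lcn2 and Cxcl1 mRNA, n=6. Data are mean±SD, compared by t-test or one-way ANOVA with Newman-Keuls post hoc test (P<0.05).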

pepsin = type: in vitro ADME
alcohol-fed mice = type: in vivo
mice = details: cited from earlier work
[5] = overnight incubation of HD5red with or without zinc, nUHPLC-MS; type: physicochemical

S=C(N=Nc1ccccc1)NNc1ccccc1 [Dithizone, dithizone]
PC degranulation [1]: rapid PC degranulation
crypt bacterial killing ([1]; n=6): impaired
expression of Defa5 and Lyz1 ([1]; ileal mRNA, n=6): reduced

c1ccc(CN(CCN(Cc2ccccn2)Cc2ccccn2)Cc2ccccn2)nc1 [TPEN, N,N,N′,N′-Tetrakis(2-pyridylmethyl)ethylenediamine]
bacterial killing of released crypt components after zinc chelation [2]: impaired bacterial killing

[Zn] [Zinc, zinc]
bacterial viability, zinc alone (E. coli ML35; zinc without HD5): did not affect bacterial viability

lipopolysaccharide [LPS]
Lcn2 and Cxcl1 expressions in Hepa1c1c7 hepatocytes [3]: directly stimulated
hepatic Cxcl1 expression in AF mice in response to LPS ([4]; alcohol-fed mice): did not further alter
hepatic Lcn2 in AF mice in response to LPS ([4]; alcohol-fed mice): only mildly upregulated
hepatic Lcn2 and Cxcl1 in PF mice in response to LPS ([4]; pair-fed mice): dramatically upregulated

B1: human α-defensin 5 (peptide, UniProt Q01523 20-94, looked up)
Defensin alpha 5: ESLQERADEATTQKQSGEDNQDLAISFAGNGLSALRTSGSQARATCYCRTGRCATRESLSGVCEISGRLYRLCCR
modifications: Defensin-5
intact HD5 that bypassed gastric digestion (pepsin): 75%
intestinal structural changes (slight villous blunting), H&E staining (alcohol-fed mice; AF+HD5 group vs AF group (Fig. S11)): improved
Verrucomicrobiaceae abundance in cecal contents (alcohol-fed mice; AF+HD5 mice, mean±SD, AF mice 2.03±0.69%, P<0.001, n=8): 20.39±5.29%
plasma ALT levels (alcohol-fed mice; AF+HD5 vs AF, n=8): decreased
A. muciniphila abundance, PCR analysis (alcohol-fed mice; cecal contents, AF+HD5 vs AF, n=4): significantly enriched
expression of intestinal Il22 (alcohol-fed mice; ileal mRNA, AF+HD5 vs AF): notably augmented
levels of inflammatory cytokines/chemokines, including Ip10, Tnfa, and Mip2 (alcohol-fed mice; ileal mRNA, AF+HD5 vs AF): lowered
expression of ileal α-defensins, including Defa4, Defa20 and Defa21 (alcohol-fed mice; ileal mRNA, AF+HD5 vs AF, n=6): upregulated
alcohol-impaired distribution of ZO-1 and claudin-1 (alcohol-fed mice; ileum, IF staining and Western blot, n=3): reversed
alcohol-induced Lcn2 and Cxcl1 elevation, macrophage activation, and immune cell infiltration (alcohol-fed mice; liver, mRNA n=6, IHC/IF n=3): reduced
plasma ethanol levels and protein levels of CYP2E1 and ALDH2 (alcohol-fed mice; mouse, in vivo): remained the same
PAMP translocation, including endotoxemia and increased hepatic bacterial DNAs (alcohol-fed mice; plasma endotoxin, hepatic 16S rRNAs, n=8): effectively reversed
antibacterial function of both forms of HD5 with zinc (E. coli ML35; HD5 oxidized and reduced forms, with zinc vs without): significantly improved
bactericidal activity (E. coli ML35): effectively killed bacteria
intestinal injury caused by alcohol and colitis (mice): attenuated
Akkermensia sp. in mice (mice; without decreasing microbial diversity): increased

B2: HD5red: reduced form of HD5 (peptide, UniProt Q01523 20-94, looked up)
Defensin alpha 5: ESLQERADEATTQKQSGEDNQDLAISFAGNGLSALRTSGSQARATCYCRTGRCATRESLSGVCEISGRLYRLCCR
modifications: Defensin-5 reduced form
bactericidal activity (E. coli ML35): more potent
redox state of HD5red after overnight incubation in the absence of zinc ([5]; no zinc): all became oxidized
redox state of HD5red after overnight incubation with zinc ([5]; with zinc): a majority of HD5 remained in reduced forms
